One block for each compound: values may come before it. Calls of active or inactive are those of the source. No cut-off for these calls is given here.
Columns and labels:
[1] = species: Rattus norvegicus; test: Inhibition of Na+ channel in rat embryonic cortical neurons assessed as frequency-dependent decrease in current amplitude at 10 uM at -80 mV holding potential by whole-cell voltage clamp assay
[2] = species: Rattus norvegicus; test: Induction of voltage-dependent Na+ channel activation in rat embryonic cortical neurons at 10 uM by whole-cell voltage clamp assay (reference value: - 39 +/- 7.8 mV)
[3] = species: Rattus norvegicus; test: Induction of voltage-dependent Na+ channel fast inactivation in rat embryonic cortical neurons at 10 uM by whole-cell voltage clamp assay (reference value: - 51.1 +/- 1.4 mV)
[4] = Cytotoxicity against rat embryonic cortical neurons assessed as loss of membrane integrity at 20 uM; settings: cortical neurone
[5] = tested on: Rattus norvegicus; test: Anticonvulsant activity in po dosed albino Sprague-Dawley rat assessed as protection against maximal electroshock-induced seizures measured at 1 hr; type: functional
Summary of the method: (§1)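 Screened under the NINDS ASP in male albino Carworth Farms No. 1 mice (ip) or male albino Sprague-Dawley rats (ip or po), using MES, 6 Hz (32 mA) and subcutaneous pentylenetetrazol seizure tests. Initial qualitative tests used preset doses (e.g., 30, 50, 100 mg/kg). ED50 values with 95% confidence intervals came from dose–response data collected at the time of peak effect.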

[6] = Toxicity in ip dosed albino Sprague-Dawley rat assessed as behavioral changes measured at 0.5 hrs; type: organism-based; settings: in vivo
Summary of the method: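 Male albino Sprague-Dawley rats given compound intraperitoneally or orally (NINDS ASP); neurological impairment judged from behavioral toxicity effects. Preset screening doses (e.g., 30 mg/kg); for adequately active compounds, TD50 (mg/kg, 95% confidence intervals) derived from dose–effect data at time of peak effect.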

[7] = tested on: Mus musculus; test: Anticonvulsant activity in corneally kindled mouse assessed as protection against seizure at 28 mg/kg, ip; type: functional, organism-based; design: dose 28 mg/kg
Summary of the method: (§2)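 Corneally kindled mouse seizure model with ip dosing. Protection was scored in 4 animals, and the average seizure score was recorded.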

[8] = tested on: Mus musculus; test: Anticonvulsant activity in ip dosed albino CF-1 mouse assessed as protection against subcutaneous metrazol-induced seizure measured at 0.5 hrs; type: functional; settings: albino CF-1, 0.5 h; summary of the method: as §1
[9] = tested on: Mus musculus; test: Anticonvulsant activity in corneally kindled mouse assessed as protection against seizure at 78 mg/kg, ip; type: functional, organism-based; design: dose 78 mg/kg; summary of the method: as §2

inhibition [1]: inactive
V1/2 [2]: -35.3 mV
V1/2 [3]: -66.4 mV
SMILES: Cl.NCc1ccc(OCc2ccccc2OC(F)(F)F)cc1
Activity [4]: Toxic
ED50 [5]: 30 mg/kg
TD50 at 0.5 h [6]: 81 mg/kg

SMILES: Cl.NCc1ccc(OCc2cccc(OC(F)(F)F)c2)cc1
Activity [7]: Active
ED50 [8]: > 170 mg/kg

SMILES: Cl.NCc1ccc(OCc2cccc(Cl)c2)cc1
Activity [9]: Active
